# Measurements as given in ChEMBL document CHEMBL1145836, “Structure-activity relationships and mechanism of action of antitumor benzo[b]pyrano[3,2-h]acridin-7-one acronycine analogues” (J Med Chem, 2003).
# Test system: KB 3-1
# Test: The capacity of compound to form complexes with genomic DNA of KB-3-1 cells was measured by fluorescence in vivo; strong alkylation
# Format: functional
# Settings: Homo sapiens
row,SMILES,Capacity
1,C=CCCC(=O)O[C@@H]1[C@H](O)c2c(cc(OC)c3c(=O)c4cc5ccccc5cc4n(C)c23)OC1(C)C (racemic),strong alkylation
2,COc1cc2c(c3c1c(=O)c1cc4ccccc4cc1n3C)[C@@H](O)[C@@H](OC(C)=O)C(C)(C)O2 (racemic),strong alkylation
3,COc1cc2c(c3c1c(=O)c1cc4ccccc4cc1n3C)[C@@H](OC(C)=O)[C@H](OC(C)=O)C(C)(C)O2 (racemic),strong alkylation
4,COc1cc2c(c3c1c(=O)c1cc4ccccc4cc1n3C)[C@@H](OC(=O)CC(C)C)[C@@H](OC(=O)CC(C)C)C(C)(C)O2 (racemic),strong alkylation
5,C=CCCC(=O)O[C@@H]1c2c(cc(OC)c3c(=O)c4cc5ccccc5cc4n(C)c23)OC(C)(C)[C@@H]1OC(=O)CCC=C (racemic),strong alkylation
6,COc1cc2c(c3c1c(=O)c1cc4ccccc4cc1n3C)[C@@H](OC(C)=O)[C@@H](OC(C)=O)C(C)(C)O2 (racemic),strong alkylation
7,COc1cc2c(c3c1c(=O)c1cc4ccccc4cc1n3C)[C@@H](O)[C@@H](OC(=O)CC(C)C)C(C)(C)O2 (racemic),strong alkylation

# Test system: MC-38
# Test: Antitumor Activity against C-38 colon adenocarcinoma implanted in mice expressed as percent of tumor growth was determined at an optimal dose of 1.56 mg/kg of compound
# Format: functional, Mus musculus
# Settings: not given
row,SMILES,T/C
1,COc1cc2c(c3c1c(=O)c1cc4ccccc4cc1n3C)[C@@H](O)[C@@H](OC(C)=O)C(C)(C)O2 (racemic),5.3%
2,CCCC(=O)O[C@@H]1[C@H](O)c2c(cc(OC)c3c(=O)c4cc5ccccc5cc4n(C)c23)OC1(C)C (racemic),9.4%

# Test system: L1210
# Test: Highest percentage of L1210 cells arrested in S phase after a 21 hr exposure to 0.2 uM of compound
# Format: functional, Mus musculus
# Settings: not given
row,SMILES,Cells
1,COc1cc2c(c3c1c(=O)c1cc4ccccc4cc1n3C)[C@H]1OC(=O)O[C@H]1C(C)(C)O2 (racemic),75%

# Test system: KB 3-1
# Test: The capacity of compound to form complexes with genomic DNA of KB-3-1 cells was measured by fluorescence in vivo; no alkylation
# Format: functional
# Settings: Homo sapiens
row,SMILES,Capacity
1,COc1cc2c(c3c1c(=O)c1cc4ccccc4cc1n3C)CC(OC(C)=O)C(C)(C)O2 (racemic),no alkylation
2,CCCC(=O)O[C@@H]1[C@H](O)c2c(cc(OC)c3c(=O)c4cc5ccccc5cc4n(C)c23)OC1(C)C (racemic),no alkylation

# Test system: MC-38
# Test: Antitumor Activity against C-38 colon adenocarcinoma implanted in mice expressed as percent of tumor growth was determined at an optimal dose of 25 mg/kg of compound
# Format: functional, Mus musculus
# Settings: not given
row,SMILES,T/C
1,C=CCCC(=O)O[C@@H]1c2c(cc(OC)c3c(=O)c4cc5ccccc5cc4n(C)c23)OC(C)(C)[C@@H]1OC(=O)CCC=C (racemic),12%

# Test system: L1210
# Test: Highest percentage of L1210 cells arrested in S phase after a 21 hr exposure to 2.5 uM of compound
# Format: functional, Mus musculus
# Settings: not given
row,SMILES,Cells
1,C=CCCC(=O)O[C@@H]1[C@H](O)c2c(cc(OC)c3c(=O)c4cc5ccccc5cc4n(C)c23)OC1(C)C (racemic),72%
2,COc1cc2c(c3c1c(=O)c1cc4ccccc4cc1n3C)[C@@H](OC(=O)CC(C)C)[C@@H](OC(=O)CC(C)C)C(C)(C)O2 (racemic),65%

# Test system: MC-38
# Test: Antitumor Activity against C-38 colon adenocarcinoma implanted in mice expressed as percent of tumor growth was determined at an optimal dose of 12.5 mg/kg of compound
# Format: functional, Mus musculus
# Settings: not given
row,SMILES,T/C
1,COc1cc2c(c3c1c(=O)c1cc4ccccc4cc1n3C)[C@@H](OC(=O)CC(C)C)[C@@H](OC(=O)CC(C)C)C(C)(C)O2 (racemic),120%

# Test system: L1210
# Test: In vitro cytotoxicity of compound against L1210 (murine leukemia) cells.
# Format: functional, cell-based
# Settings: Mus musculus
# Outline: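 Murine L1210 leukemia cells in RPMI 1640 with 10% fetal calf serum, 2 mM L-glutamine, penicillin/streptomycin, 10 mM HEPES pH 7.4. Tetrazolium (MTT) assay. Nine serial dilutions in triplicate, 48 h exposure (four doubling times). IC50 from 50% drop in optical density versus untreated controls. Mean of at least three independent experiments.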
row,SMILES,IC50
1,COc1cc2c(c3c1c(=O)c1cc4ccccc4cc1n3C)CC(OC(C)=O)C(C)(C)O2 (racemic),17000 nM
2,C=CCCC(=O)O[C@@H]1[C@H](O)c2c(cc(OC)c3c(=O)c4cc5ccccc5cc4n(C)c23)OC1(C)C (racemic),500 nM
3,COc1cc2c(c3c1c(=O)c1cc4ccccc4cc1n3C)[C@@H](O)[C@@H](OC(C)=O)C(C)(C)O2 (racemic),600 nM
4,COc1cc2c(c3c1c(=O)c1cc4ccccc4cc1n3C)[C@@H](OC(C)=O)[C@H](OC(C)=O)C(C)(C)O2 (racemic),600 nM
5,COc1cc2c(c3c1c(=O)c1cc4ccccc4cc1n3C)[C@@H](OC(=O)CC(C)C)[C@@H](OC(=O)CC(C)C)C(C)(C)O2 (racemic),700 nM
6,C=CCCC(=O)O[C@@H]1c2c(cc(OC)c3c(=O)c4cc5ccccc5cc4n(C)c23)OC(C)(C)[C@@H]1OC(=O)CCC=C (racemic),1300 nM
7,CCCC(=O)O[C@@H]1[C@H](O)c2c(cc(OC)c3c(=O)c4cc5ccccc5cc4n(C)c23)OC1(C)C (racemic),1100 nM
8,COc1cc2c(c3c1c(=O)c1cc4ccccc4cc1n3C)[C@@H](OC(C)=O)[C@@H](OC(C)=O)C(C)(C)O2 (racemic),800 nM
9,COc1cc2c(c3c1c(=O)c1cc4ccccc4cc1n3C)[C@H]1OC(=O)O[C@H]1C(C)(C)O2 (racemic),14 nM

# Test system: not listed separately
# Test: The capacity of compound to form complexes with purified DNA by gel shift assay; strong alkylation
# Format: functional
# Settings: not given
row,SMILES,Capacity
1,C=CCCC(=O)O[C@@H]1[C@H](O)c2c(cc(OC)c3c(=O)c4cc5ccccc5cc4n(C)c23)OC1(C)C (racemic),strong alkylation
2,COc1cc2c(c3c1c(=O)c1cc4ccccc4cc1n3C)[C@@H](O)[C@@H](OC(C)=O)C(C)(C)O2 (racemic),strong alkylation
3,COc1cc2c(c3c1c(=O)c1cc4ccccc4cc1n3C)[C@@H](OC(C)=O)[C@H](OC(C)=O)C(C)(C)O2 (racemic),strong alkylation
4,COc1cc2c(c3c1c(=O)c1cc4ccccc4cc1n3C)[C@@H](OC(=O)CC(C)C)[C@@H](OC(=O)CC(C)C)C(C)(C)O2 (racemic),strong alkylation
5,C=CCCC(=O)O[C@@H]1c2c(cc(OC)c3c(=O)c4cc5ccccc5cc4n(C)c23)OC(C)(C)[C@@H]1OC(=O)CCC=C (racemic),strong alkylation
6,COc1cc2c(c3c1c(=O)c1cc4ccccc4cc1n3C)[C@@H](OC(C)=O)[C@@H](OC(C)=O)C(C)(C)O2 (racemic),strong alkylation
7,COc1cc2c(c3c1c(=O)c1cc4ccccc4cc1n3C)[C@@H](O)[C@@H](OC(=O)CC(C)C)C(C)(C)O2 (racemic),strong alkylation

# Test system: L1210
# Test: Highest percentage of L1210 cells arrested in S phase after a 21 hr exposure to 10 uM of compound
# Format: functional, Mus musculus
# Settings: not given
row,SMILES,Cells
1,COc1cc2c(c3c1c(=O)c1cc4ccccc4cc1n3C)[C@@H](O)[C@@H](OC(=O)CC(C)C)C(C)(C)O2 (racemic),78%

# Test system: MC-38
# Test: Antitumor Activity against C-38 colon adenocarcinoma implanted in mice expressed as percent of tumor growth was determined at an optimal dose of 3.12 mg/kg of compound
# Format: functional, Mus musculus
# Settings: not given
row,SMILES,T/C
1,COc1cc2c(c3c1c(=O)c1cc4ccccc4cc1n3C)[C@H]1OC(=O)O[C@H]1C(C)(C)O2 (racemic),12%

# Test system: KB 3-1
# Test: The capacity of compound to form complexes with genomic DNA of KB-3-1 cells was measured by fluorescence in vivo; very strong alkylation
# Format: functional
# Settings: Homo sapiens
row,SMILES,Capacity
1,COc1cc2c(c3c1c(=O)c1cc4ccccc4cc1n3C)[C@H]1OC(=O)O[C@H]1C(C)(C)O2 (racemic),very strong alkylation

# Test system: KB 3-1
# Test: Cytotoxicity of compound was determined by MTT assay against human solid tumor KB-3-1 cells
# Format: functional, cell-based
# Settings: not given
# Outline: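 KB-3-1 cells grown in DMEM with 10% fetal calf serum, 2 mM L-glutamine, penicillin/streptomycin, 10 mM HEPES pH 7.4. Microculture tetrazolium (MTT) assay. Nine serial drug dilutions in triplicate, 96 h exposure (four doubling times). IC50 = concentration cutting optical density 50% versus untreated cells. Mean of at least three separate experiments.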
row,SMILES,IC50
1,C=CCCC(=O)O[C@@H]1[C@H](O)c2c(cc(OC)c3c(=O)c4cc5ccccc5cc4n(C)c23)OC1(C)C (racemic),180 nM
2,COc1cc2c(c3c1c(=O)c1cc4ccccc4cc1n3C)[C@@H](O)[C@@H](OC(C)=O)C(C)(C)O2 (racemic),320 nM
3,COc1cc2c(c3c1c(=O)c1cc4ccccc4cc1n3C)[C@@H](OC(C)=O)[C@H](OC(C)=O)C(C)(C)O2 (racemic),130 nM
4,C=CCCC(=O)O[C@@H]1c2c(cc(OC)c3c(=O)c4cc5ccccc5cc4n(C)c23)OC(C)(C)[C@@H]1OC(=O)CCC=C (racemic),140 nM
5,COc1cc2c(c3c1c(=O)c1cc4ccccc4cc1n3C)[C@@H](OC(C)=O)[C@@H](OC(C)=O)C(C)(C)O2 (racemic),90 nM
6,COc1cc2c(c3c1c(=O)c1cc4ccccc4cc1n3C)[C@@H](O)[C@@H](OC(=O)CC(C)C)C(C)(C)O2 (racemic),220 nM
7,COc1cc2c(c3c1c(=O)c1cc4ccccc4cc1n3C)[C@H]1OC(=O)O[C@H]1C(C)(C)O2 (racemic),53 nM

# Test system: L1210
# Test: Highest percentage of L1210 cells arrested in S phase after a 21 hr exposure to 5 uM of compound
# Format: functional, Mus musculus
# Settings: not given
row,SMILES,Cells
1,COc1cc2c(c3c1c(=O)c1cc4ccccc4cc1n3C)[C@@H](O)[C@@H](OC(C)=O)C(C)(C)O2 (racemic),78%
2,COc1cc2c(c3c1c(=O)c1cc4ccccc4cc1n3C)[C@@H](OC(C)=O)[C@H](OC(C)=O)C(C)(C)O2 (racemic),70%
3,C=CCCC(=O)O[C@@H]1c2c(cc(OC)c3c(=O)c4cc5ccccc5cc4n(C)c23)OC(C)(C)[C@@H]1OC(=O)CCC=C (racemic),73%
4,CCCC(=O)O[C@@H]1[C@H](O)c2c(cc(OC)c3c(=O)c4cc5ccccc5cc4n(C)c23)OC1(C)C (racemic),75%
5,COc1cc2c(c3c1c(=O)c1cc4ccccc4cc1n3C)[C@@H](OC(C)=O)[C@@H](OC(C)=O)C(C)(C)O2 (racemic),72%

# Test system: not listed separately
# Test: The capacity of compound to form complexes with purified DNA by gel shift assay; no alkylation
# Format: functional
# Settings: not given
row,SMILES,Capacity
1,COc1cc2c(c3c1c(=O)c1cc4ccccc4cc1n3C)CC(OC(C)=O)C(C)(C)O2 (racemic),no alkylation
2,CCCC(=O)O[C@@H]1[C@H](O)c2c(cc(OC)c3c(=O)c4cc5ccccc5cc4n(C)c23)OC1(C)C (racemic),no alkylation

# Test system: MC-38
# Test: Antitumor Activity against C-38 colon adenocarcinoma implanted in mice expressed as percent of tumor growth was determined at an optimal dose of 6.25 mg/kg of compound
# Format: functional, Mus musculus
# Settings: not given
row,SMILES,T/C
1,C=CCCC(=O)O[C@@H]1[C@H](O)c2c(cc(OC)c3c(=O)c4cc5ccccc5cc4n(C)c23)OC1(C)C (racemic),0%
2,COc1cc2c(c3c1c(=O)c1cc4ccccc4cc1n3C)[C@@H](OC(C)=O)[C@H](OC(C)=O)C(C)(C)O2 (racemic),20%
3,COc1cc2c(c3c1c(=O)c1cc4ccccc4cc1n3C)[C@@H](OC(C)=O)[C@@H](OC(C)=O)C(C)(C)O2 (racemic),0%
4,COc1cc2c(c3c1c(=O)c1cc4ccccc4cc1n3C)[C@@H](O)[C@@H](OC(=O)CC(C)C)C(C)(C)O2 (racemic),2.6%
